Experimental data published in ChEMBL document CHEMBL1177718, “Phosphoramidate ProTides of 2'-C-methylguanosine as highly potent inhibitors of hepatitis C virus. Study of their in vitro and in vivo properties” (J Med Chem, 2010).

How the values were obtained:
[1] = Metabolic stability in mouse plasma assessed as compound remaining at 1 ug/ml after 30 mins; type: ADME, cell-free; details: read-out: Stability
[2] = Cytotoxicity against human HuH7 cells after 72 hrs by celltiter-glo assay; type: cell-based, Huh-7
Procedure, shortened: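 Replicon 1b Huh7 cells seeded 2 × 10⁴/well; after 24 h, 11 serial 2× dilutions from 100 μM (three repeats each) with no-compound control; 72 h at 37 °C, CO₂, log-phase growth; viability by CellTiter-Glo luminescence; CC₅₀ = concentration giving 50% signal.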

Hepatitis C virus = assay: Antiviral activity against HCV1b infected in human HuH7 cells assessed as inhibition of viral replication after 48 hrs by luciferase reporter gene assay; type: functional, organism-based, Hepacivirus hominis; details: genotype 1b, Huh-7, 48 h
Procedure, shortened: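 Huh7 cells carrying genotype 1b bicistronic subgenomic replicon, seeded 2 × 10⁴/well without G-418; compounds added 18-24 h later, 48 h exposure; 3× or 4× serial dilutions over 0.0001-10 μM in triplicate/quadruplicate; Renilla luciferase read-out versus untreated cells; EC₅₀ by four-parameter sigmoidal nonlinear regression; at least three independent assays.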

[3] = Metabolic stability in human liver S9 fraction assessed as compound remaining at 10 uM after 30 mins by HPLC analysis in presence of NADP; type: ADME, subcellular; details: read-out: Stability
[4] = Metabolic stability in human liver S9 fraction assessed as compound remaining at 10 uM after 30 mins by HPLC analysis in absence of NADP; type: ADME, subcellular; details: read-out: Stability
[5] = Metabolic stability in human intestine S9 fraction assessed as compound remaining at 10 uM after 30 mins by HPLC analysis in presence of NADP; type: ADME, tissue-based; details: read-out: Stability
[6] = Metabolic stability in human intestine S9 fraction assessed as compound remaining at 10 uM after 30 mins by HPLC analysis in absence of NADP; type: ADME, tissue-based; details: read-out: Stability
[7] = Metabolic stability in dog liver S9 fraction assessed as compound remaining at 10 uM after 30 mins by HPLC analysis in presence of NADP; type: ADME, subcellular, Canis lupus familiaris; details: read-out: Stability
[8] = Metabolic stability in dog liver S9 fraction assessed as compound remaining at 10 uM after 30 mins by HPLC analysis in absence of NADP; type: ADME, subcellular, Canis lupus familiaris; details: read-out: Stability
[9] = Metabolic stability in dog intestine S9 fraction assessed as compound remaining at 10 uM after 30 mins by HPLC analysis in presence of NADP; type: ADME, tissue-based, Canis lupus familiaris; details: read-out: Stability
[10] = Metabolic stability in dog intestine S9 fraction assessed as compound remaining at 10 uM after 30 mins by HPLC analysis in absence of NADP; type: ADME, tissue-based, Canis lupus familiaris; details: read-out: Stability
[11] = Metabolic stability in rat plasma assessed as compound remaining at 1 ug/ml after 30 mins; type: ADME, cell-free; details: read-out: Stability
Procedure, shortened: (§1)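 Duplicate incubations; compound at final 1 μg/mL in plasma preincubated and kept at […]; samples taken at 30 or 240 min, quenched with ice-cold acetonitrile, centrifuged, supernatant diluted with water; parent quantified by LC-MS/MS (Polar-RP column, formic acid water/acetonitrile gradient, positive ion mode); % remaining reported.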

[12] = Metabolic stability in dog plasma assessed as compound remaining at 1 ug/ml after 30 mins; type: ADME, cell-free, Canis lupus familiaris; details: read-out: Stability; procedure, shortened: as §1
[13] = Metabolic stability in cynomolgus monkey plasma assessed as compound remaining at 1 ug/ml after 30 mins; type: ADME, cell-free, Macaca fascicularis; details: read-out: Stability; procedure, shortened: as §1
[14] = Metabolic stability in cynomolgus monkey liver S9 fraction assessed as compound remaining at 10 uM after 30 mins by HPLC analysis in presence of NADP; type: ADME, subcellular, Macaca fascicularis; details: read-out: Stability
[15] = Metabolic stability in cynomolgus monkey liver S9 fraction assessed as compound remaining at 10 uM after 30 mins by HPLC analysis in absence of NADP; type: ADME, subcellular, Macaca fascicularis; details: read-out: Stability
[16] = Metabolic stability in cynomolgus monkey intestine S9 fraction assessed as compound remaining at 10 uM after 30 mins by HPLC analysis in presence of NADP; type: ADME, tissue-based, Macaca fascicularis; details: read-out: Stability
[17] = Metabolic stability in cynomolgus monkey intestine S9 fraction assessed as compound remaining at 10 uM after 30 mins by HPLC analysis in absence of NADP; type: ADME, tissue-based, Macaca fascicularis; details: read-out: Stability
[18] = Metabolic stability in rat liver S9 fraction assessed as compound remaining at 10 uM after 30 mins by HPLC analysis in presence of NADP; type: ADME, subcellular; details: read-out: Stability
[19] = Metabolic stability in rat liver S9 fraction assessed as compound remaining at 10 uM after 30 mins by HPLC analysis in absence of NADP; type: ADME, subcellular; details: read-out: Stability
[20] = Metabolic stability in rat intestine S9 fraction assessed as compound remaining at 10 uM after 30 mins by HPLC analysis in presence of NADP; type: ADME, tissue-based; details: read-out: Stability
[21] = Metabolic stability in rat intestine S9 fraction assessed as compound remaining at 10 uM after 30 mins by HPLC analysis in absence of NADP; type: ADME, tissue-based; details: read-out: Stability
Homo sapiens = organism: Homo sapiens; assay: Metabolic stability in human plasma assessed as compound remaining at 1 ug/ml after 30 mins

## C[C@@]1(O)[C@H](O)[C@@H](COP(=O)(N[C@@H](Cc2ccccc2)C(=O)OCc2ccccc2)Oc2cccc3ccccc23)O[C@H]1n1cnc2c(=O)[nH]c(N)nc21 (stereo not given in full)
[1]
  remaining at 0.5 h, 1 ug/ml: 1%
[2]
  CC50 at 72 h: > 100 µM
Hepatitis C virus
  EC50: 1.2 µM
[3]
  remaining at 0.5 h, 10 µM: 0%
[4]
  remaining at 0.5 h, 10 µM: 20%
[5]
  remaining at 0.5 h, 10 µM: 0%
[6]
  remaining at 0.5 h, 10 µM: 5%
[7]
  remaining at 0.5 h, 10 µM: 4%
[8]
  remaining at 0.5 h, 10 µM: 15%
[9]
  remaining at 0.5 h, 10 µM: 0%
[10]
  remaining at 0.5 h, 10 µM: 0%

## C[C@H](NP(=O)(OC[C@H]1O[C@@H](n2cnc3c(=O)[nH]c(N)nc32)[C@](C)(O)[C@@H]1O)Oc1cccc2ccccc12)C(=O)OCc1ccccc1 (stereo not given in full)
[1]
  remaining at 0.5 h, 1 ug/ml: 1.1%
[11]
  remaining at 0.5 h, 1 ug/ml: 1.3%
[12]
  remaining at 0.5 h, 1 ug/ml: 67%
[13]
  remaining at 0.5 h, 1 ug/ml: 54%
[2]
  CC50 at 72 h: > 100 µM
Hepatitis C virus
  EC50: 0.062 µM
[3]
  remaining at 0.5 h, 10 µM: 27%
[4]
  remaining at 0.5 h, 10 µM: 41%
[5]
  remaining at 0.5 h, 10 µM: 0%
[6]
  remaining at 0.5 h, 10 µM: 49%
[14]
  remaining at 0.5 h, 10 µM: 0%
[15]
  remaining at 0.5 h, 10 µM: 32%
[16]
  remaining at 0.5 h, 10 µM: 0%
[17]
  remaining at 0.5 h, 10 µM: 30%
[18]
  remaining at 0.5 h, 10 µM: 0%
[19]
  remaining at 0.5 h, 10 µM: 0%
[20]
  remaining at 0.5 h, 10 µM: 30%
[21]
  remaining at 0.5 h, 10 µM: 46%
Homo sapiens
  remaining at 0.5 h, 1 ug/ml: 58%
